Columns and labels:
mice (immobility in FST) = experiment: Forced swimming test; assay type: in vivo, Kunming mice; details: for Antidepressant activity in FST, significance compared with the control group: mice, 40 mg kg^-1; for Relationship between dose and antidepressant activity in FST: mice, 10, 20 and 40 mg kg^-1 (Fig. 3)
Summary of the method: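 Kunming mice (18–22 g) with free access to food and water; test compound in 0.5% methylcellulose or DMSO, given by intraperitoneal or subcutaneous injection at 40 mg kg−1; fluoxetine as positive control; test time 0.5 h. Read-out is immobility duration (s) and DID (%), compared with the control group by one-way ANOVA. A dose series of 10, 20 and 40 mg kg−1 was also run.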

5-HT1A receptor = target: T1, 5-HT1A receptor (Homo sapiens, UniProt P08908); experiment: biochemical
T1 sequence (P08908 1-422): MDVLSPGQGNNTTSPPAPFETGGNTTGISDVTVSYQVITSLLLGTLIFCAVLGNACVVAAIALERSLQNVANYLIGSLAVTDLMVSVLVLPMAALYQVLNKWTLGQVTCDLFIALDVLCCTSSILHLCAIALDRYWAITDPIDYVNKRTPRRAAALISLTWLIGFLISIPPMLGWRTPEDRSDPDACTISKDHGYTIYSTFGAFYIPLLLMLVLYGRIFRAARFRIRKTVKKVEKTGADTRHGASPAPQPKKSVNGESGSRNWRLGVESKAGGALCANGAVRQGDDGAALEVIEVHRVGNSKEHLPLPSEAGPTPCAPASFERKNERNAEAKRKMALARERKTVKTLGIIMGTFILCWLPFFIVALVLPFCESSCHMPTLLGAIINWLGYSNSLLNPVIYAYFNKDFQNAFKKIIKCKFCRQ

mice (immobility in TST) = experiment: Tail suspension test; assay type: in vivo; details: 40 mg kg^-1, n = 8 (Fig. 4)
Summary of the method: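 Tail suspension test in Kunming mice (18–22 g), used as a second behavioural-despair model to confirm FST findings. Test compound at 40 mg kg−1 in 0.5% methylcellulose or DMSO, injected intraperitoneally or subcutaneously; fluoxetine at the same dose as positive control. Groups compared with control by one-way ANOVA.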

[1] = test system: 5-HT concentration in the mice brain; experiment: Determination of brain 5-HT concentration by ELISA; assay type: in vivo; details: 40 mg kg^-1, 1 h after administration, n = 8 (Fig. 5)
[2] = test system: spontaneous locomotor activity of mice; experiment: Open-field test; assay type: in vivo; details: 40 mg kg^-1, administered 1 h before the test, n = 8 (Fig. 6)
Summary of the method: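 Kunming mice given test compound at 40 mg kg−1 (0.5% methylcellulose or DMSO vehicle; intraperitoneal or subcutaneous) 1 h before placement in a novel open field. Spontaneous activity is counted as line crossings (locomotion), rearing (standing on hind legs) and grooming. n = 8 per group, values as mean ± SEM.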

| Ki (5-HT1A receptor) [nM] | Compound | Antidepressant activity in FST, significance compared with the control group (mice (immobility in FST)) | other results |
| --- | --- | --- | --- |
|  | O=C1CCc2ccc(OCc3nnc(SCc4ccc(F)cc4)o3)cc2N1 [Compound 5f, 7-((5-((4-Fluorobenzyl)thio)-1,3,4-oxadiazol-2-yl)methoxy)-3,4-dihydroquinolin-2(1H)-one] | significant |  |
| 1.77 ± 0.14 | O=C1CCc2ccc(OCc3nnc(SCc4ccc(Cl)cc4)o3)cc2N1 [Compound 5g, 7-((5-((4-Chlorobenzyl)thio)-1,3,4-oxadiazol-2-yl)methoxy)-3,4-dihydroquinolin-2(1H)-one] |  |  |
| 2.73 ± 0.22 | O=C1CCc2ccc(OCc3nnc(SCc4ccc(C(F)(F)F)cc4)o3)cc2N1 [Compound 5h, 7-((5-((4-Trifluoromethylbenzyl)thio)-1,3,4-oxadiazol-2-yl)methoxy)-3,4-dihydroquinolin-2(1H)-one] |  |  |
| 2.01 ± 0.18 | CC(=O)Nc1cccc(OCc2nnc(SCc3ccccc3Cl)o2)c1 [Compound 10e, N-(3-((5-((2-Chlorobenzyl)thio)-1,3,4-oxadiazol-2-yl)methoxy)phenyl)acetamide] | high significant |  |
|  | CC(=O)Nc1cccc(OCc2nnc(SCc3cccc(Cl)c3)o2)c1 [Compound 10f, N-(3-((5-((3-Chlorobenzyl)thio)-1,3,4-oxadiazol-2-yl)methoxy)phenyl)acetamide] | significant |  |
| 1.68 ± 0.13 | CC(=O)Nc1cccc(OCc2nnc(SCc3ccc(Cl)cc3)o2)c1 [Compound 10g, N-(3-((5-((4-Chlorobenzyl)thio)-1,3,4-oxadiazol-2-yl)methoxy)phenyl)acetamide] | high significant | Relationship between dose and antidepressant activity in FST (mice (immobility in FST)): as the dose increases, the antidepressant activity increases; Antidepressant activity in TST (mice (immobility in TST)): highly significant; Effect on brain 5-HT concentration [1]: significantly (p < 0.05) increased the 5-HT concentration; Exploratory activity in open-field test (crossing, rearing, grooming) [2]: no significant difference |
| 4.14 ± 0.16 | CC(=O)Nc1cccc(OCc2nnc(SCc3ccc(C(F)(F)F)cc3)o2)c1 [Compound 10j, N-(3-((5-((4-Trifluoromethylbenzyl)thio)-1,3,4-oxadiazol-2-yl)methoxy)phenyl)acetamide] | high significant |  |
|  | CC(=O)Nc1cccc(OCc2nnc(SCc3ccc(C)cc3)o2)c1 [Compound 10m, N-(3-((5-((4-Methylbenzyl)thio)-1,3,4-oxadiazol-2-yl)methoxy)phenyl)acetamide] | significant |  |
|  | CNCCC(Oc1ccc(C(F)(F)F)cc1)c1ccccc1 (centres unmarked) [Fluoxetine, reference compound] |  | Relationship between dose and antidepressant activity in FST (mice (immobility in FST)): as the dose increases, the antidepressant activity increases; Effect on brain 5-HT concentration [1]: significantly (p < 0.05) increased the 5-HT concentration |
